Data: publication PMC2898448 (The Journal of Biological Chemistry, 2010)
“Also recorded” adds a separate entry of the source. One block for each molecule: values may come before it. No end group written: not given here. *: point of attachment. pNA = O=[N+]([O-])c1ccc(N*)cc1; Cbz = O=C(OCc1ccccc1)*

Tests used:
DPP4 = conditions: ref [64]; cited from earlier work
PEP = conditions: ref [9]; cited from earlier work
[1] = tested on: apPEP (WT and D622N crystals); test: Crystal soaking with zPP; type: binding, Aeromonus punctata
Procedure, shortened: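 Native full-length WT or D622N apPEP (E. coli-expressed, Ni-affinity purified, thrombin-cleaved, SEC) crystallized at 14 °C with 20 mM MES pH 6.5 and PEG. Crystals were cryoequilibrated 1–2 days at 4 °C, soaked overnight at 4 °C, then glutaraldehyde vapour cross-linked for 4 h at 4 °C. Data were collected at 100 K; structures solved by molecular replacement, with inhibitor placed from difference maps.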

[2] = cited from earlier work; for side effects (in words): ref [18], [19]; for duration of action (in words): reference not given
[3] = tested on: apPEP (WT Aeromonus punctata PEP); test: apPEP enzyme kinetics with chromogenic/fluorescent substrate Z-Gly-Pro-pNA; type: biochemical
Procedure, shortened: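 Free pNA was read […] to give initial velocities. Km came from a Lineweaver-Burk plot over 31–500 μM substrate. kcat/Km was taken as Vo/SoEo at two or more substrate concentrations.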

Molecule: gastrin-releasing peptide 3–27: DPP4 substrate (LPAGGGTVLTKMYPRGNHWAVGHLM; ends and bridges not checked; UniProt P07492 26-50, looked up, fragment)
- cleavage efficiency by DPP4 relative to GLP1 (in words) (DPP4): even higher efficiency than GLP1

Molecule: neuropeptide Y: involved in neurogenic inflammation and blood pressure regulation
- cleavage efficiency by DPP4 relative to GLP1 (in words) (DPP4): even higher efficiency than GLP1

Molecule: bradykinin: cleaved by PEP (RPPGFSPFR; Bradykinin; UniProt P01042 381-389, looked up)
- cleavage by PEP (in words) (PEP): Cleavage

Molecule: benzyloxy-carbonyl-prolyl-prolinal [zPP]
- contact with catalytic Ser538 (in words) ([1]; D622N-zPP structure): makes van der Waals contact with the aldehyde group of the inhibitor
- conformational change induced by inhibitor (in words) ([1]; preformed native crystals soaked with 10 mM zPP overnight at 4 °C): inducing a conformational change from opened (red) to closed (blue) states; also recorded: induces large scale interdomain closure

Molecule: stromal cell-derived factor 1α
- cleavage efficiency by DPP4 relative to GLP1 (in words) (DPP4): even higher efficiency than GLP1

Molecule: N#C[C@@H]1CCCN1C(=O)CNC12CC3CC(CC(O)(C3)C1)C2 [Galvus]
- side effects (in words) [2]: no significant negative side effects
- duration of action (in words) [2]: act transiently

- kcat ([3]; 20 mM Tris-HCl (pH 8), 100 mM NaCl, 34 °C): 505 s⁻¹
- kcat/Km ([3]; from initial rates, kcat/Km = Vo/SoEo, substrate 16–62 μM, pH 8, 34 °C): 623 s⁻¹ mM⁻¹
Molecule: Cbz-Gly-Pro-pNA

Molecule: angiotensin I-II
- cleavage by PEP (in words) (PEP): Cleavage

Molecule: IP10: DPP4 substrate
- cleavage efficiency by DPP4 relative to GLP1 (in words) (DPP4): even higher efficiency than GLP1

Molecule: N[C@@H](CC(=O)N1CCn2c(nnc2C(F)(F)F)C1)Cc1cc(F)c(F)cc1F [Januvia]
- side effects (in words) [2]: no significant negative side effects
- duration of action (in words) [2]: act transiently

B1: monocyte-derived chemokine: DPP4 substrate (protein, UniProt O00626 25-93, looked up)
C-C motif chemokine 22: GPYGANMEDSVCCRDYVRYRLPLRVVKHFYWTSDSCPRPGVVLLTFRDKEICADPRVPWVKMILNKLSQ
- cleavage efficiency by DPP4 relative to GLP1 (in words) (DPP4): even higher efficiency than GLP1

B2: Mig: DPP4 substrate (protein, UniProt Q07325 23-125, looked up)
C-X-C motif chemokine 9: TPVVRKGRCSCISTNQGTIHLQSLKDLKQFAPSPSCEKIEIIATLKNGVQTCLNPDSADVKELIKKWEKQVSQKKKQKNGKKHQKKKVLKVRKSQRSRQKKTT
- cleavage efficiency by DPP4 relative to GLP1 (in words) (DPP4): even higher efficiency than GLP1

B3: interferon-inducible T cell α: DPP4 substrate (protein, UniProt O14625 22-94, looked up)
C-X-C motif chemokine 11: FPMFKRGRCLCIGPGVKAVKVADIEKASIMYPSNNCDKIEVIITLKENKGQRCLNPKSKQARLIIKKVERKNF
- cleavage efficiency by DPP4 relative to GLP1 (in words) (DPP4): even higher efficiency than GLP1
